Results as given in ChEMBL document CHEMBL4041473, “Identification of novel microsomal prostaglandin E2 synthase-1 (mPGES-1) lead inhibitors from Fragment Virtual Screening” (Eur J Med Chem, 2017).
pIC50: −log10 of the molar value.

Key:
[1] = target: T1, Prostaglandin E synthase (Homo sapiens, UniProt O14684); assay: Inhibition of mPGES-1 in microsomes isolated from IL-1beta-stimulated human A549 cells using PGH2 as substrate preincubated for 15 mins followed by substrate addition measured after 1 min by RP-HPLC method; type: cell-free
T1 sequence (O14684 whole entry): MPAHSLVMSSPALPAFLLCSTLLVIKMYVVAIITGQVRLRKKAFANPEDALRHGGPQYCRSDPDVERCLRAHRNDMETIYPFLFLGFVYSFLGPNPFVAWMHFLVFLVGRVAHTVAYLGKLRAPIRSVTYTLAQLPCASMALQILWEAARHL
How it was run: (§1)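 mPGES-1 source: microsomes of A549 cells stimulated 48 h with IL-1β (1 ng/ml), sonicated, spun 10,000×g 10 min then 174,000×g 1 h at 4 °C. Diluted in 0.1 M potassium phosphate pH 7.4 with 2.5 mM glutathione. Compound or DMSO vehicle added 15 min at 4 °C, then 20 µM PGH2 for 1 min at 4 °C. Stopped with FeCl2/citric acid plus 11β-PGE2. PGE2 measured by solid-phase extraction and RP-HPLC.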

[2] = target: T2, Prostaglandin E synthase (Homo sapiens) (UniProt O14684); assay: Inhibition of mPGES-1 in microsomes isolated from IL-1beta-stimulated human A549 cells at 10 uM using PGH2 as substrate preincubated for 15 mins followed by substrate addition measured after 1 min by RP-HPLC method relative to control; type: cell-free; how it was run: as §1
T2 sequence (whole entry): T1 sequence (O14684 whole entry)

SMILES	pIC50 [1]	inhibition [2]
O=C(Oc1ccc2c(c1)-c1nc3nonc3nc1C2=O)c1ccccc1	5.62	70%
O=C1c2ccc(O)cc2-c2nc3nonc3nc21	–	30%
O=C1c2cc(O)ccc2-c2nc3nonc3nc21	–	15%
O=C(Oc1cccc2c1C(=O)c1nc3nonc3nc1-2)c1ccccc1	5.34	70%
O=C1c2nc3nonc3nc2-c2cccc(O)c21	–	5%
O=C(Oc1ccc2c(c1)C(=O)c1nc3nonc3nc1-2)c1ccccc1	5.62	85%
O=C1c2ccccc2-c2nc3nonc3nc21	–	30%
CC(=O)O/N=C1\C=Cc2c(no[n+]2[O-])C1=O	–	20%
